Reference: ChEMBL document CHEMBL4359878, “Discovery of 4-piperazinyl-2-aminopyrimidine derivatives as dual inhibitors of JAK2 and FLT3” (Eur J Med Chem, 2019)

Legend:
MV4-11 = experiment: Antiproliferative activity against human MV4-11 cells assessed as growth inhibition after 72 hrs by CCK-8 assay; type: functional; details: MV4-11, 72 h
Summary of the method: (§1)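 CCK-8 viability readout. Cells were cultured in RPMI 1640 with 10% FBS and 1% penicillin/streptomycin and seeded at 3000 (HEL), 5000 (MV4-11) or 3000 (HL60) cells/well. Increasing compound concentrations were applied for 72 h, then CCK-8 was added for a further 3 h and absorbance read at 450 nm. Inhibition = (1−A_sample/A_control)×100, normalized to DMSO controls. Value is the mean of three independent measurements, obtained by curve fitting.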

HL-60 = experiment: Antiproliferative activity against human HL60 cells assessed as growth inhibition after 72 hrs by CCK-8 assay; type: functional; details: HL-60, 72 h; summary of the method: as §1
HEL [1] = experiment: Induction of cell cycle arrest in human HEL cells assessed as accumulation at S phase at 0.33 uM after 72 hrs by propidium iodide-staining based flow cytometry (reference value: 41.47%); type: functional
Summary of the method: (§2)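 Subconfluent HEL cells were treated for 72 h at 0.33, 1.0, 3.0 or 9.0 μM, with untreated cells as control. Cultures were pulsed with 10 μM BrdU for 30 min at 37 °C before harvest, then PBS-washed, fixed in 70% ethanol and denatured in 2 M HCl. After neutralization, cells were stained with fluorescein anti-BrdU antibody and propidium iodide. DNA content was measured by flow cytometry with 488 nm excitation.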

HEL [2] = experiment: Induction of cell cycle arrest in human HEL cells assessed as accumulation at G2 phase at 0.33 uM after 72 hrs by propidium iodide-staining based flow cytometry (reference value: 15.10%); type: functional; summary of the method: as §2
HEL [3] = experiment: Induction of cell cycle arrest in human HEL cells assessed as accumulation at G1 phase at 1 uM after 72 hrs by propidium iodide-staining based flow cytometry (reference value: 43.12%); type: functional; summary of the method: as §2
HEL [4] = experiment: Induction of cell cycle arrest in human HEL cells assessed as accumulation at G2 phase at 1 uM after 72 hrs by propidium iodide-staining based flow cytometry (reference value: 15.10%); type: functional; summary of the method: as §2
HEL [5] = experiment: Induction of cell cycle arrest in human HEL cells assessed as accumulation at G1 phase at 3 uM after 72 hrs by propidium iodide-staining based flow cytometry (reference value: 43.12%); type: functional; summary of the method: as §2
HEL [6] = experiment: Induction of cell cycle arrest in human HEL cells assessed as accumulation at G1 phase at 9 uM after 72 hrs by propidium iodide-staining based flow cytometry (reference value: 43.12%); type: functional; summary of the method: as §2
HEL [7] = experiment: Induction of cell cycle arrest in human HEL cells assessed as accumulation of cells at G1/S phase after 72 hrs by propidium iodide-staining based flow cytometry; type: functional; summary of the method: as §2
HEL [8] = experiment: Induction of apoptosis in human HEL cells after 72 hrs by FITC-annexin V/propidium iodide-double staining based flow cytometry; type: functional, cell-based
HEL [9] = experiment: Induction of apoptosis in human HEL cells assessed as viable cells at 1 uM after 72 hrs by FITC-annexin V/propidium iodide-double staining based flow cytometry (reference value: 93.77%); type: functional; details: read-out: Activity
HEL [10] = experiment: Induction of apoptosis in human HEL cells assessed as early apoptotic cells at 1 uM after 72 hrs by FITC-annexin V/propidium iodide-double staining based flow cytometry (reference value: 2.23%); type: functional
HEL [11] = experiment: Induction of apoptosis in human HEL cells assessed as necrotic cells at 1 uM after 72 hrs by FITC-annexin V/propidium iodide-double staining based flow cytometry (reference value: 2.40%); type: functional
HEL [12] = experiment: Induction of apoptosis in human HEL cells assessed as early apoptotic cells at 3 uM after 72 hrs by FITC-annexin V/propidium iodide-double staining based flow cytometry (reference value: 2.23%); type: functional
HEL [13] = experiment: Induction of apoptosis in human HEL cells assessed as necrotic cells at 3 uM after 72 hrs by FITC-annexin V/propidium iodide-double staining based flow cytometry (reference value: 2.40%); type: functional
HEL [14] = experiment: Induction of apoptosis in human HEL cells assessed as viable cells at 9 uM after 72 hrs by FITC-annexin V/propidium iodide-double staining based flow cytometry (reference value: 93.77%); type: functional; details: read-out: Activity
HEL [15] = experiment: Induction of apoptosis in human HEL cells assessed as necrotic cells at 9 uM after 72 hrs by FITC-annexin V/propidium iodide-double staining based flow cytometry (reference value: 2.40%); type: functional
[16] = molecular target: T1, Receptor-type tyrosine-protein kinase FLT3 (Homo sapiens, UniProt P36888); experiment: Inhibition of N-terminal GST-tagged human FLT3 cytoplasmic domain (564 to 993 residues) expressed in baculovirus expression system musing FAM-labeled peptide as substrate preincubated for 10 mins followed by substrate addition measured after 1 hr in presence of ATP by mobility shift assay
T1 sequence (P36888 whole entry): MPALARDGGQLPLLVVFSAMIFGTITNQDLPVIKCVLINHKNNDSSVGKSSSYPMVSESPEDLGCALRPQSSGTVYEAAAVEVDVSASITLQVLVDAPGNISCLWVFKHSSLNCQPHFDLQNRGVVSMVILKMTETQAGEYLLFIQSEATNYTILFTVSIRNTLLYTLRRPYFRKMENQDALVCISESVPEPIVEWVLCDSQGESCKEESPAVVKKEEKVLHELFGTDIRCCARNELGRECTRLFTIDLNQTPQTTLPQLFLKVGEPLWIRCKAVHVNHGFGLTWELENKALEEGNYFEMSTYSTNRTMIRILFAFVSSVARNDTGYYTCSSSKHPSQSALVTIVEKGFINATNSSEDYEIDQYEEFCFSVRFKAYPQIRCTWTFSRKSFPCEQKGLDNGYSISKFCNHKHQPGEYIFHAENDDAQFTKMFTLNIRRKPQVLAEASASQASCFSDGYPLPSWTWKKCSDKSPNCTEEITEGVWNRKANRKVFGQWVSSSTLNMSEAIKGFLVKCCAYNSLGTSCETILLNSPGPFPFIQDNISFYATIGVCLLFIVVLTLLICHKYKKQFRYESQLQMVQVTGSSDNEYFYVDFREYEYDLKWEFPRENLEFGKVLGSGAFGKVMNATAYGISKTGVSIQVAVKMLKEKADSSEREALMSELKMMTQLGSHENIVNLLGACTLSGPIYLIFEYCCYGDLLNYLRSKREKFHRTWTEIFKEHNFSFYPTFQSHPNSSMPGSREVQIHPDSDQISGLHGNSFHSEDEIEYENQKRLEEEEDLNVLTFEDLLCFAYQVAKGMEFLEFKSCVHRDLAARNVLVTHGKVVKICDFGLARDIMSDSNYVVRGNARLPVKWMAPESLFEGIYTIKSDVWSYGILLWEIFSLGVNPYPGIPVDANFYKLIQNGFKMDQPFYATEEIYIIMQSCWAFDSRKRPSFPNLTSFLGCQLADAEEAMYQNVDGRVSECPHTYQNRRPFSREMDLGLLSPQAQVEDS
Summary of the method: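 Caliper mobility-shift assay with recombinant kinase in 50 mM HEPES pH 7.5, 0.0015% Brij-35. Compound was diluted from DMSO and preincubated with enzyme for 10 min at room temperature. FAM-labeled peptide plus ATP was then added and the reaction run for 1 h at 28 °C. It was stopped with an EDTA (50 mM) buffer. Conversion gave percent inhibition relative to max/min controls, and IC50 came from a four-parameter Hill fit. Duplicate wells were used.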

## CC(=O)c1ccc(NC(=O)N2CCN(c3ccnc(Nc4ccc(N5CCOCC5)cc4)n3)CC2)cc1
MV4-11
  GI50: 11 µM
HL-60
  GI50: 16.5 µM
HEL [1]
  Activity: 38.62%
HEL [2]
  Activity: 7.31%
HEL [3]
  Activity: 61.44%
HEL [4]
  Activity: 6.97%
HEL [5]
  Activity: 71.85%
HEL [6]
  Activity: 78.05%
HEL [7]
  Activity: Dose-dependent effect
HEL [8]
  Activity: Dose-dependent effect
HEL [9]
  viability at 1 µM: 47.9%
HEL [10]
  Activity: 16.97%
HEL [11]
  Activity: 12.73%
HEL [12]
  Activity: 31.87%
HEL [13]
  Activity: 7%
HEL [14]
  viability at 9 µM: 24.3%
HEL [15]
  Activity: 9.77%
[16]
  IC50: 0.03 µM
